Measured values: ChEMBL document CHEMBL1137663, “Evaluation of tigecycline penetration into colon wall tissue and epithelial lining fluid using a population pharmacokinetic model and Monte Carlo simulation” (Antimicrob Agents Chemother, 2007)

Experiments:
[1] = Volume of distribution in human serum; format: ADME, organism-based
Summary of the method: (§1)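 Serum, ELF and colon wall concentrations were fitted simultaneously in BigNPAG. One specific-volume term estimated all tissue compartment volumes. Individual Bayesian estimates were obtained with the population-of-one utility.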

[2] = Clearance in human serum; format: ADME, organism-based; summary of the method: as §1
[3] = Volume of distribution in human colon wall tissue; format: ADME, organism-based; summary of the method: as §1
[4] = Volume of distribution in human lung; format: ADME, organism-based; summary of the method: as §1
[5] = AUC (0 to 24 hrs) in human serum at 5th AUC percentile curve; format: ADME, cell-free; parameters: time < 24 hr
Summary of the method: (§2)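 Serum came from five studies. Study 1: serial samples over 24 h after the last of seven i.v. doses. Study 2: samples after a single 100-mg infusion. Studies 3-5: patients on 100 mg then 50 mg q12h for 5-14 days, sampled predose, at end of infusion, and at 3 and 6 h. Assay was LC-MS/MS. Population modeling plus Monte Carlo simulation gave steady-state AUC0-24 percentiles.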

[6] = AUC (0 to 24 hrs) in human serum at 25th AUC percentile curve; format: ADME, cell-free; parameters: time < 24 hr; summary of the method: as §2
[7] = AUC (0 to 24 hrs) in human serum at 50th AUC percentile curve; format: ADME, cell-free; parameters: time < 24 hr; summary of the method: as §2
[8] = AUC (0 to 24 hrs) in human serum at 75th AUC percentile curve; format: ADME, cell-free; parameters: time < 24 hr; summary of the method: as §2
[9] = AUC (0 to 24 hrs) in human serum at 95th AUC percentile curve; format: ADME, cell-free; parameters: time < 24 hr; summary of the method: as §2
[10] = AUC (0 to 24 hrs) in human colon wall tissue at 5th AUC percentile curve; format: ADME, tissue-based; parameters: time < 24 hr
Summary of the method: (§3)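 Study 2: a single 100-mg i.v. dose was infused over about 30 min. Colon wall was collected about 4, 8, 12 or 24 h after the infusion started. Tissue (0.20-g aliquot) was homogenized with deuterated internal standard in acetonitrile, then assayed by LC-MS/MS. Data were comodeled with serum from all five studies in BigNPAG. Monte Carlo simulation gave steady-state AUC0-24 percentiles.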

[11] = AUC (0 to 24 hrs) in human colon wall tissue at 25th AUC percentile curve; format: ADME, tissue-based; parameters: time < 24 hr; summary of the method: as §3
[12] = AUC (0 to 24 hrs) in human colon wall tissue at 50th AUC percentile curve; format: ADME, tissue-based; parameters: time < 24 hr; summary of the method: as §3
[13] = AUC (0 to 24 hrs) in human colon wall tissue at 75th AUC percentile curve; format: ADME, tissue-based; parameters: time < 24 hr; summary of the method: as §3
[14] = AUC (0 to 24 hrs) in human colon wall tissue at 95th AUC percentile curve; format: ADME, tissue-based; parameters: time < 24 hr; summary of the method: as §3
[15] = Penetration ratio, ratio of AUC (0 to 24 hrs) for human colon wall tissue to AUC (0 to 24 hrs) for human serum at 5th AUC percentile curve; format: ADME
Summary of the method: (§4)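 Penetration was expressed as steady-state tissue (colon wall or ELF) AUC0-24 divided by serum AUC0-24. AUCs came from the population model, by direct simulation with the mean parameter vector and by Monte Carlo simulation using the parameter distribution.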

[16] = Penetration ratio, ratio of AUC (0 to 24 hrs) for human epithelial lining fluid to AUC (0 to 24 hrs) for human serum at 25th AUC percentile curve; format: ADME, tissue-based; summary of the method: as §4
[17] = Penetration ratio, ratio of AUC (0 to 24 hrs) for human epithelial lining fluid to AUC (0 to 24 hrs) for human serum at 50th AUC percentile curve; format: ADME, tissue-based; summary of the method: as §4
[18] = Penetration ratio, ratio of AUC (0 to 24 hrs) for human epithelial lining fluid to AUC (0 to 24 hrs) for human serum at 75th AUC percentile curve; format: ADME, tissue-based; summary of the method: as §4
[19] = Penetration ratio, ratio of AUC (0 to 24 hrs) for human epithelial lining fluid to AUC (0 to 24 hrs) for human serum at 95th AUC percentile curve; format: ADME, tissue-based; summary of the method: as §4
[20] = Protein binding in human serum; format: ADME, cell-free; conditions: read-out: PB (converted)
[21] = Penetration ratio, ratio of AUC (0 to 24 hrs) for human colon wall tissue to AUC (0 to 24 hrs) for human serum at 25th AUC percentile curve; format: ADME; summary of the method: as §4
[22] = Penetration ratio, ratio of AUC (0 to 24 hrs) for human colon wall tissue to AUC (0 to 24 hrs) for human serum at 50th AUC percentile curve; format: ADME; summary of the method: as §4
[23] = Penetration ratio, ratio of AUC (0 to 24 hrs) for human colon wall tissue to AUC (0 to 24 hrs) for human serum at 75th AUC percentile curve; format: ADME; summary of the method: as §4
[24] = Penetration ratio, ratio of AUC (0 to 24 hrs) for human colon wall tissue to AUC (0 to 24 hrs) for human serum at 95th AUC percentile curve; format: ADME; summary of the method: as §4
[25] = AUC (0 to 24 hrs) in human epithelial lining fluid at 5th AUC percentile curve; format: ADME, tissue-based; parameters: time < 24 hr
Summary of the method: (§5)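 Study 1: 100-mg i.v. loading dose, then 50 mg i.v. every 12 h through day 4 (seven 30-min infusions). Drug was measured in BAL fluid by LC-MS/MS. ELF concentration was derived by urea dilution, using BAL and serum urea drawn at bronchoscopy. Values were comodeled with serum data in a population model, and Monte Carlo simulation gave steady-state AUC0-24 percentiles.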

[26] = AUC (0 to 24 hrs) in human epithelial lining fluid at 25th AUC percentile curve; format: ADME, tissue-based; parameters: time < 24 hr; summary of the method: as §5
[27] = AUC (0 to 24 hrs) in human epithelial lining fluid at 50th AUC percentile curve; format: ADME, tissue-based; parameters: time < 24 hr; summary of the method: as §5
[28] = AUC (0 to 24 hrs) in human epithelial lining fluid at 75th AUC percentile curve; format: ADME, tissue-based; parameters: time < 24 hr; summary of the method: as §5
[29] = AUC (0 to 24 hrs) in human epithelial lining fluid at 95th AUC percentile curve; format: ADME, tissue-based; parameters: time < 24 hr; summary of the method: as §5
[30] = Penetration ratio, ratio of AUC (0 to 24 hrs) for human epithelial lining fluid to AUC (0 to 24 hrs) for human serum at 5th AUC percentile curve; format: ADME, tissue-based; summary of the method: as §4

Vd [1]: 30.9 L | clearance [2]: 243 mL/min | Vd [3]: 50.5 L | Vd [4]: 35.2 L | AUC(0-t) at 24 h [5]: 4.84 µg·h/mL | AUC(0-t) at 24 h [6]: 5.09 µg·h/mL | AUC(0-t) at 24 h [7]: 6.16 µg·h/mL | AUC(0-t) at 24 h [8]: 8.72 µg·h/mL | AUC(0-t) at 24 h [9]: 18.5 µg·h/mL | AUC(0-t) at 24 h [10]: 1.65 µg·h/mL | AUC(0-t) at 24 h [11]: 6.44 µg·h/mL | AUC(0-t) at 24 h [12]: 15.6 µg·h/mL | AUC(0-t) at 24 h [13]: 30.4 µg·h/mL | AUC(0-t) at 24 h [14]: 3370 µg·h/mL | Kp [15]: 0.16 | Kp [16]: 0.823 | Kp [17]: 1.15 | Kp [18]: 2.45 | Kp [19]: 5.23 | fraction unbound [20]: 0.29 | Kp [21]: 0.683 | Kp [22]: 1.73 | Kp [23]: 3.91 | Kp [24]: 199 | AUC(0-t) at 24 h [25]: 4.3 µg·h/mL | AUC(0-t) at 24 h [26]: 5.19 µg·h/mL | AUC(0-t) at 24 h [27]: 9.03 µg·h/mL | AUC(0-t) at 24 h [28]: 22.3 µg·h/mL | AUC(0-t) at 24 h [29]: 32.4 µg·h/mL | Kp [30]: 0.561
SMILES: CN(C)c1cc(NC(=O)CNC(C)(C)C)c(O)c2c1C[C@H]1C[C@H]3[C@H](N(C)C)C(O)=C(C(N)=O)C(=O)[C@@]3(O)C(O)=C1C2=O [TIGECYCLINE]
